# ChEMBL document CHEMBL1143652, “Joys of molecules. 2. Endeavors in chemical biology and medicinal chemistry” (J Med Chem, 2005)
# Where “and” joins values, the source holds several entries; their conditions need not be identical. Equal values may be shown once.
# What was measured:
# Felis catus = species: Felis catus; assay: Inhibition of LTC4 and LTD4 production in cat lung at 5 mM; type: functional
# Bacteria = assay: Minimum inhibitory concentration against bacterial strains; type: functional
# KB 3-1 [1] = assay: Cytotoxicity against KB-31 human epidermoid cancer cells; type: functional, cell-based
# KB 3-1 [2] = assay: Cytotoxicity against KB3-1 human epidermoid cancer cells; type: functional, cell-based
# [3] = molecular target: T1, Mycothiol S-conjugate amidase (Mycobacterium tuberculosis, UniProt P9WJN1); assay: Inhibition of Mycobacterium tuberculosis detoxification enzyme mycothiol-S-conjugate amidase (MCA)
# T1 sequence (P9WJN1 whole entry): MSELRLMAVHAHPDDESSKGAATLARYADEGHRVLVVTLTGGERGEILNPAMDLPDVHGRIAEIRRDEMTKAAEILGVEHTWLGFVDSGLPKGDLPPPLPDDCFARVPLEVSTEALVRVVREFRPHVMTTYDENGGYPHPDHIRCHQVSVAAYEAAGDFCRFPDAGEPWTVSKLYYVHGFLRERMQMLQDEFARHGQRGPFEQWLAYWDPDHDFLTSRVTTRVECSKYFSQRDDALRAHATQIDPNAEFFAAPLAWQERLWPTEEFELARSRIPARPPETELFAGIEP
# [4] = In vitro cytotoxicity against leukemia P-388 tumor cells; type: functional, cell-based; settings: Mus musculus, P388
# [5] = molecular target: Tubulin beta-4B chain (Homo sapiens) (UniProt P68371); assay: (§1) Tubulin polymerization at a concentration of 100 uM incubated for 90 minutes; type: functional
# How it was run: (§2)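 Tubulin polymerization was read as percent polymerization, with test drug at 100 µM and a 90 min incubation.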
# [6] = molecular target: Tubulin beta-4B chain (Homo sapiens) (UniProt P68371); assay: as §1; how it was run: as §2
# 1A9 [7] = assay: Inhibition concentration against human ovarian 1A9 tumor cells; type: functional, cell-based
# Enterococcus faecium = assay: Minimum inhibitory concentration against vancomycin resistant Enterococcus faecium; type: functional
# [8] = Antiproliferation activity against cancer cell lines by mixed-lymphocyte-reaction proliferation assay; type: functional, cell-based; settings: Homo sapiens
# 1A9 [9] = assay: Cytotoxicity against 1A9 ovarian cancer cells; type: functional, cell-based; settings: Homo sapiens
# [10] = molecular target: Polyunsaturated fatty acid 5-lipoxygenase (Homo sapiens) (UniProt P09917); assay: Inhibitory concentration against 5-lipoxygenase
# OVCAR-3 = assay: Cytotoxicity by measuring inhibitory concentration against ovcar-3 tumor cell line; type: functional, cell-based, Homo sapiens
# 1A9 [11] = assay: Cytotoxicity against 1A9 human ovarian carcinoma cells; type: functional, cell-based
# Sequence of Polyunsaturated fatty acid 5-lipoxygenase (Homo sapiens) (P09917 whole entry): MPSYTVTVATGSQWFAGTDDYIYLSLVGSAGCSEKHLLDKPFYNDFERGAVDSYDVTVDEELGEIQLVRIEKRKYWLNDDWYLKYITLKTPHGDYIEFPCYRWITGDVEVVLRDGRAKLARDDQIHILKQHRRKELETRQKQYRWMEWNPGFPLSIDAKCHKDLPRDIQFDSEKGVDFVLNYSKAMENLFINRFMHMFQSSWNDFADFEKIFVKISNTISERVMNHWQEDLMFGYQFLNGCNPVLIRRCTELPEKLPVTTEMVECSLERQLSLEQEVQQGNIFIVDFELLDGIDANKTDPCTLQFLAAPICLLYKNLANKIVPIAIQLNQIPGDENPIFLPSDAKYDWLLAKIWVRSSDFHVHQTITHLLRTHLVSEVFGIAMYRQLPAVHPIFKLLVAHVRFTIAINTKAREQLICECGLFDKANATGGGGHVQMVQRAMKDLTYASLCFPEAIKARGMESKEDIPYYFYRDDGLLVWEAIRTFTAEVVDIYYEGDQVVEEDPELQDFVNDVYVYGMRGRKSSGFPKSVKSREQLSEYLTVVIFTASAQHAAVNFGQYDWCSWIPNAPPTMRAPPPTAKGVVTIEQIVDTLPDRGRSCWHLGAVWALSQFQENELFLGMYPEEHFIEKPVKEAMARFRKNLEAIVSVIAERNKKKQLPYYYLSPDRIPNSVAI
# Sequence of Tubulin beta-4B chain (Homo sapiens) (P68371 whole entry): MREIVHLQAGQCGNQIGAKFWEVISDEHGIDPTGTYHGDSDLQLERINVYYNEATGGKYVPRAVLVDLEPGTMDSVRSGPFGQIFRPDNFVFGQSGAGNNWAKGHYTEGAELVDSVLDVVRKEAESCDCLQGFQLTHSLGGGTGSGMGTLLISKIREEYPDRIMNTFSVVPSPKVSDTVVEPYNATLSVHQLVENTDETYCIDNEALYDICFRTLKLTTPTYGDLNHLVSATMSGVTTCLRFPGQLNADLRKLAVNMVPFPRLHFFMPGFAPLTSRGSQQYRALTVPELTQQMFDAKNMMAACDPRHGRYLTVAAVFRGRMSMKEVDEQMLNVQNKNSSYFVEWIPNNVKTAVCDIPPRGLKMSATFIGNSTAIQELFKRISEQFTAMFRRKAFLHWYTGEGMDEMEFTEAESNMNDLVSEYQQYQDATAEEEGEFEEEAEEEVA
smiles,measurement,setting,value
CCCCC/C=C\C/C=C\C/C=C\C1(/C=C\CCCC(=O)O)CC1,Inhibition,Felis catus,8%
Cc1cccc(C)c1SSCCNC(=O)/C(Cc1cccc(Br)c1)=N/O,MIC,Bacteria,0.11 ug m/L
CC(C)=CCCC1(C)C=Cc2c(O)c3c(c(CC=C(C)C)c2O1)O[C@]12C(=CC4C[C@H]1C(C)(C)OC2(CC=C(C)C)C4=O)C3=O (some centres not stated) [GAMBOGIN],IC50,KB 3-1 [1],9.35 µM
same,IC50,KB 3-1 [2],9.35 µM
Nc1ccc(SSCCNC(=O)/C(Cc2ccc(O)c(Cl)c2)=N/O)cc1,IC50,[3],35 µM
same,MIC,Bacteria,1.23 ug m/L
Cc1cccc(C)c1SSCCNC(=O)/C(Cc1cc(F)cc(F)c1)=N/O,MIC,Bacteria,0.28 ug m/L
COC(=O)[C@]1(O)C(=O)c2c(cc(C)c(Br)c2O)[C@H]2[C@@H](C(C)C)CC[C@]21C [HAMIGERAN A],IC50,[4],31.6 µM
CNC(=O)/C1=C/[C@@H]2[C@@H](C(C)C)CC=C(C)[C@@H]2C[C@H](OC(=O)/C=C/c2cn(C)cn2)[C@]2(C)C=C[C@@]1(OC)O2,TP,[5],52%
same,TP,[6],52%
same,IC50,1A9 [7],0.045 µM
CCOC(=O)/C1=C/[C@@H]2[C@@H](C(C)C)CC=C(C)[C@@H]2C[C@H](OC(=O)/C=C/c2cn(C)cn2)[C@]2(C)C=C[C@@]1(O)O2 [SARCODICTYIN B],TP,[5],71%
same,TP,[6],71%
same,IC50,1A9 [7],0.002 µM
CC(C)C[C@H]1NC(=O)[C@H](Cc2ccccc2)NC(=O)CNC(=O)[C@H](C)NC(=O)[C@H](Cc2ccc(O)cc2)NC(=O)/C=C\c2ccccc2OCOC1=O,MIC,Enterococcus faecium,0.25 µg/mL
C=CCO[C@@H]1[C@H](OC[C@H](NC(=O)[C@H](O)CC/C=C\CCCC[C@@H]2C[C@@H]2CCCCCCCCCC)[C@H](O)CCCCCCC[C@@H]2C[C@@H]2CCCCCCCCCC)O[C@@H](CO)[C@@H](O)[C@@H]1O,IC50,[8],7.1 µM
COC1=C(CC=C(C)C)[C@]2(OC(=O)C3=C[C@]4(OC)C[C@H]5C(C)(C)OC(CC=C(C)C)(C4=O)[C@]35O2)C(=O)C2=C1C=CC(C)(C)O2,IC50,1A9 [9],5 µM
Nc1ccc(SSCCNC(=O)/C(Cc2cccc(Br)c2)=N/O)cc1,IC50,[3],185 µM
same,MIC,Bacteria,0.09 ug m/L
CCCCCCCCCC[C@H]1C[C@H]1CCCC/C=C\CC[C@@H](O)C(=O)N[C@@H](CO[C@@H]1O[C@@H](CO)[C@@H](O)[C@H](O)[C@@H]1O)[C@@H](CCCCCCC[C@@H]1C[C@@H]1CCCCCCCCCC)OC=C(C)C,IC50,[8],28 µM
CCCCC/C=C/C\C=C/C=C/C=C/[C@@H]1C[C@H]1CCCC(=O)OC,ID50,[10],6 µM
O=C(NCCSSc1ccc(F)cc1)/C(Cc1cc(F)cc(F)c1)=N/O,IC50,[3],2720 µM
same,MIC,Bacteria,0.46 ug m/L
COC(=O)/C1=C/[C@@H]2[C@@H](C(C)C)CC=C(C)[C@@H]2C[C@H](OC(=O)/C=C/c2cn(C)cn2)[C@]2(C)C=C[C@@]1(O)O2 [SARCODICTYIN A],TP,[5],67%
same,TP,[6],67%
same,IC50,1A9 [7],0.34 µM
O=C(NCCSSCCNC(=O)/C(Cc1ccc(O)c(Br)c1)=N/O)/C(Cc1ccc(O)c(Br)c1)=N/O [PSAMMAPLIN A],MIC,Bacteria,4.85 ug m/L
CC(=O)OC1C(=O)[C@@]2(C)[C@H]([C@H](OC(=O)c3ccc(N(C)C)cc3)[C@]3(O)C[C@H](OC(=O)[C@H](O)[C@@H](NC(=O)c4ccccc4)c4ccccc4)C(C)=C1C3(C)C)[C@]1(OC(C)=O)CO[C@@H]1C[C@@H]2O (some centres not stated),IC50,"OVCAR-3; Homo sapiens, OVCAR-3",2.21 µM
same,IC50,OVCAR-3; ovcar-3,2.2 µM
CC(C)=CCc1c2c(c(O)c3c1O[C@]14C(=C[C@@H]5C[C@H]1C(C)(C)OC4(CC=C(C)C)C5=O)C3=O)C=CC(C)(CCC(C)C)O2 (some centres not stated),IC50,KB 3-1 [1],6.01 µM
same,IC50,KB 3-1 [2],6.01 µM
CCCCC/C=C\C1(/C=C\C2(/C=C\C3(/C=C\CCCC(=O)O)CC3)CC2)CC1,Inhibition,Felis catus,10%
Cc1cc(O)c2c(c1)[C@H]1[C@@H](C(C)C)CC[C@@]1(C)C(=O)C2=O,IC50,[4],13.9 µM
"CCCCCCCCCC[C@H]1CC1CCCC/C=C\CC[C@@H](O)C(=O)N[C@@H](CO[C@@H]1OC(CO)[C@@H](O)[C@H](O)[C@@H]1OCC=C(C)C)[C@H](O)CCC/C=C\CCCC[C@@H]1C[C@@H]1CCCCCCCCCC (single isomer, unassigned)",IC50,[8],> 50 µM
CC/C=C\C=C/C(=O)N/C=C/C[C@H]1C[C@H]2C[C@H](OC(C)=O)C[C@H](Cc3cccc(O)c3C(=O)O1)O2,IC50,1A9 [11],0.0032 µM
CCCCC/C=C\C\C=C/C=C/C=C/[C@@H]1C[C@H]1CCCC(=O)O,ID50,[10],44 µM
CC(=O)O[C@@H]1C2=C(C)[C@@H](OC(=O)[C@H](O)[C@@H](NC(=O)c3ccccc3)c3ccccc3)C[C@@](O)([C@@H](OC(=O)c3ccccc3)c3ccccc3[C@H]1OC(C)=O)C2(C)C,IC50,OVCAR-3; ovcar-3,0.028 µM and 0.28 µM
CCCOC(=O)/C1=C/[C@@H]2[C@@H](C(C)C)CC=C(C)[C@@H]2C[C@H](OC(=O)/C=C/c2cn(C)cn2)[C@]2(C)C=C[C@@]1(OC)O2,TP,[5],69%
same,TP,[6],69%
same,IC50,1A9 [7],0.003 µM
CCCCCCCCCC[C@H]1C[C@H]1CCCC/C=C\CC[C@@H](O)C(=O)N[C@@H](CO[C@@H]1O[C@@H](CO)[C@@H](O)[C@H](O)[C@@H]1OCC=C(C)C)[C@H](O)CCCCCCC[C@@H]1C[C@@H]1CCCCCCCCCC,IC50,[8],> 50 µM
CCOC(=O)/C1=C/[C@@H]2[C@@H](C(C)C)CC=C(C)[C@@H]2C[C@H](OC(=O)/C=C/c2cn(C)cn2)[C@]2(C)C=C[C@@]1(OC)O2,TP,[5],46%
same,TP,[6],46%
same,IC50,1A9 [7],0.002 µM
CC/C=C\C=C/C(=O)N/C=C\C[C@H]1C[C@H]2C[C@H](O)C[C@H](Cc3cccc(O)c3C(=O)O1)O2,IC50,1A9 [11],0.0707 µM
O=C(/C=C/c1ccccc1)N/C=C/C[C@H]1C[C@H]2C[C@H](O)C[C@H](Cc3cccc(O)c3C(=O)O1)O2,IC50,1A9 [11],0.05 µM
CCCCCCCCCC[C@H]1C[C@H]1CCCC/C=C\CC[C@@H](O)C(=O)N[C@@H](CO[C@@H]1O[C@@H](CO)[C@@H](O)[C@H](O)[C@@H]1OC/C=C(\C)CCC=C(C)C)[C@H](O)CCCCCCC[C@@H]1C[C@@H]1CCCCCCCCCC,IC50,[8],28 µM
COC1(OC)C2=C(OC(C)(C)C=C2)C(=O)[C@@H](OC(=O)C2=C[C@]3(OC)C[C@H]4C(C)(C)OC(CC=C(C)C)(C3=O)[C@]24O)[C@@H]1CC=C(C)C,IC50,1A9 [9],9 µM
CC/C=C/C=C/C(=O)N/C=C/C[C@H](O)C[C@H]1C[C@H](OC(C)=O)C[C@H](Cc2cccc3c2C(=O)OC(C)(C)O3)O1,IC50,1A9 [11],0.035 µM
CC/C=C\C=C/C(=O)N/C=C/C[C@H]1C[C@H]2C[C@H](O)C[C@H](Cc3cccc(O)c3C(=O)O1)O2 [APICULAREN A],IC50,1A9 [11],0.00078 µM
CCOC(=O)c1c(OCC)cc(C)cc1[C@H]1[C@@H](C(C)C)CC[C@@]1(C)C(=O)OCC,IC50,[4],54.2 µM
CC(=O)OC1C(=O)[C@@]2(C)[C@H]([C@H](OC(=O)c3ccc4ccccc4c3)[C@]3(O)C[C@H](OC(=O)[C@H](O)[C@@H](NC(=O)c4ccccc4)c4ccccc4)C(C)=C1C3(C)C)[C@]1(OC(C)=O)CO[C@@H]1C[C@@H]2O (some centres not stated),IC50,OVCAR-3; ovcar-3,> 11000 µM
CO[C@@]12C=C3C(=O)O[C@]4(O[C@]35[C@@H](C1)C(C)(C)OC5(CC=C(C)C)C2=O)C(=O)C1=C(C=CC(C)(C)O1)C(=O)C4CC=C(C)C (some centres not stated) [1-O-METHYLLATERIFLORONE],IC50,1A9 [9],25 µM
Cc1cc2c(c(O)c1Br)C(=O)C(=O)[C@]1(C)CC[C@H](C(C)C)[C@H]21 [HAMIGERAN B],IC50,[4],13.5 µM
CC(=O)OC1C(=O)[C@@]2(C)[C@H]([C@H](OC(=O)c3ccco3)[C@]3(O)C[C@H](OC(=O)[C@H](O)[C@@H](NC(=O)c4ccccc4)c4ccccc4)C(C)=C1C3(C)C)[C@]1(OC(C)=O)CO[C@@H]1C[C@@H]2O (some centres not stated),IC50,"OVCAR-3; Homo sapiens, OVCAR-3",0.0451 µM
same,IC50,OVCAR-3; ovcar-3,0.045 µM
O=C(/C=C/c1cccs1)N/C=C/C[C@H]1C[C@H]2C[C@H](O)C[C@H](Cc3cccc(O)c3C(=O)O1)O2,IC50,1A9 [11],0.0413 µM
O=C(NCCSSc1ccc(F)cc1)/C(Cc1cccc(Br)c1)=N/O,IC50,[3],90 µM
same,MIC,Bacteria,0.11 ug m/L
CC(C)=CCc1c2c(c(O)c3c1O[C@]14C(=C[C@@H]5C[C@H]1C(C)(C)OC4(CC=C(C)C)C5=O)C3=O)C=CC(C)(C)O2,IC50,KB 3-1 [1],8.41 µM
same,IC50,KB 3-1 [2],8.41 µM
CCCCC/C=C\C/C=C\C1(/C=C\C2(/C=C\CCCC(=O)O)CC2)CC1,Inhibition,Felis catus,5%
